Screening results (PubChem)
bCat KO growth: beta-catenin-lacking colon tumor cell growth suppression. HCT116 beta-catenin knockout viability, CellTiter-Glo, 60 h; hits give low values. viability, % at 10 µM. 1.5% of 140,000 active. AID 818;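 active means viability at or under a set limit, the compound median less 4 SD, cut at about 6% in these data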;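 further: 0% = Hyamine 1622 control at 20 µM and 100% = untreated cell control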
L major viab: inhibitors of Leishmania major promastigote growth; Leishmania major promastigotes, resazurin fluorescence viability; AID 1063; inhibition, % at 10 µM; 9% of 200,000 active; in the data active means inhibition above about 50%;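 further: promastigotes grown with compound for 44 hours at 28 °C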
HCT116 PTEN-null: growth suppressors of cells with PTEN tumor suppressor deletion | 1.2% of 140,000 active | HCT116 PTEN-null viability, CellTiter-Glo, 60 h; hits give low values | viability, % at 10 µM | AID 827;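 active means viability at or below a set limit, 4 SD under the median of all tested compounds, cut at about 3.7% in these data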;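 further: PTEN knockout HCT116 line with beta catenin targeted HCT116 as companion control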
Autophagy HCS: modulators of autophagy. calls only at 10 µM (by protocol). MEF GFP-LC3 puncta imaging; test concentration mostly 10 µM. 0.98% of 190,000 active. AID 463193;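 active means percentage of spot-positive cells more than 3 SD above its plate mean, without a fluorescence outlier flag or 80% toxicity; inconclusive means no clear call, values can overlap the other calls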;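 further: spot-positive cell cutoff set from DMSO-treated cells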
Dynein transport: blocks dynein driven cargo transport along microtubules; 3617.4 mouse cells, GR-EGFP nuclear translocation imaging; test concentration mostly 20 µM; stimulated with dexamethasone, 1 µM; hits give low values; z-score, hits read low; 0.47% of 220,000 active; AID 1381;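 active means plate z-score of nuclear minus cytoplasmic receptor signal below a set negative limit, without overly bright fluorescence or cell loss, cut at about -3.5 in these data, passing the limit was not always enough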;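 further: z-score of nuclear minus cytoplasmic ring GR-EGFP intensity difference per well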
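Medium: Induction medium lacking tetracycline, stripped serum | Probe or stimulus: 1.0 µM final dexamethasone stimulus | Schedule: 48 h induction, then 1 h compound, then 30 min agonist, 37 °C | Signal: Automated 10x imaging of fixed Hoechst-stained cells | Evaluation: Per-cell GR-EGFP intensity, nucleus versus surrounding cytoplasmic ring, well-averaged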
L major 1uM: inhibitors of Leishmania major promastigote growth, repeat at 1 uM. shares compounds with L major viab. L. major promastigote growth, resazurin fluorescence, 48 h. inhibition, % at 1 µM. 13% of 1,100 active. AID 1258;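 active means inhibition above about 50% in both repeat tests, limit read from the data; inconclusive means one repeat under the set limit, the other over it; inactive means both repeats under the set limit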
An asterisk follows results filed as active; i = inactive; u = inconclusive; x = no result given; + = active, no number; ! = not active in a repeat. Only some compounds are listed: those with a hit (about 9.2% of all), similar ones and a draw of the others.

SMILES | bCat KO growth | L major viab | HCT116 PTEN-null | Autophagy HCS | Dynein transport | L major 1uM
COc1cccc(C2C(C(=O)c3ccco3)=C(O)C(=O)N2CCN(C)C)c1OC (stereo not drawn) | 97 | 62* | 100 | i | -0.76 | -8
Cc1ccc(Nc2nc(/N=C/NO)n[nH]2)cc1C | x | -3 | x | i | -0.68 | x
COc1ccc(CCN(C(=O)C(F)(F)F)C(C(=O)NC2CCCCC2)c2ccc(C)s2)cc1OC (stereo not drawn) | 89 | 46 | 94 | i | 3.4 | x
CCN(CC)CCOC(c1ccccc1)c1ccc(C)cc1 (stereo not drawn) | 84 | 96* | 85 | i | -0.62 | 74*
O=C(NCc1ccc(N2CCCC2=O)cc1)c1cn(CCc2ccccc2)nn1 | 97 | 56* | 92 | i | -0.97 | 19
COc1ccccc1NC(=O)CN1CCC(C(=O)c2ccc(F)cc2)CC1 | 64 | 71* | 75 | i | -0.47 | -12
CCCCC(CC)C(=O)Nc1cccc(SC)c1 (stereo not drawn) | x | 17 | x | i | 0.35 | x
O=C(O)CCNS(=O)(=O)c1ccc2c(c1)OCCCO2 | x | -1 | x | i | 1.5 | x
CCCOc1ccc(C(=O)CCC(=O)OCC(=O)N2CC(=O)Nc3ccccc32)cc1 | 97 | -5 | 112 | i | 0.056 | x
COc1ccc(OC)c(S(=O)(=O)Nc2ccc(Oc3ccccc3)cc2)c1 | 85 | 67* | 71 | i | -0.24 | -11
CCC(=O)Nc1nc(C)c(-c2csc(Nc3ccccn3)n2)s1 | x | 62* | x | i | -0.97 | 6
CCCSc1nnc(Sc2nnnn2-c2ccccc2)s1 | 9 | 88* | 6 | i | -2.8 | 46
Cc1ccc(NC(=O)c2oc3ccc(S(=O)(=O)N4CCC5(CC4)OCCO5)cc3c2C)cc1C | 54 | 15 | 64 | i | -0.31 | x
Cc1c(NC(=O)CSc2ncccn2)c(=O)n(-c2ccccc2)n1C | x | -8 | x | i | 0.5 | x
CN(C)c1ccc(CNCCC2(O)CCOC(C)(C)C2)cc1 (stereo not drawn) | 91 | -4 | 92 | i | -0.65 | x
Cc1ccnc(NC(=O)c2cc3ccccc3oc2=O)c1 | x | 6 | x | i | 0.051 | x
O=C1CC(c2ccccc2Br)c2cc3c(cc2N1)CCC3 (stereo not drawn) | x | 100* | x | i | -0.17 | 88*
ClC(Br)=C(n1cnc2ccccc21)n1cnc2ccccc21 | 100 | 100* | 102 | i | -0.64 | -20
CC(=O)NC(NC(=S)Nc1ccc(S(N)(=O)=O)cc1)C(Cl)(Cl)Cl (stereo not drawn) | x | x | x | x | -0.28 | x
O=c1ccsn1Cc1ccccc1 | 1.3* | 101* | 5 | i | -3.4 | 32
COc1ccc([N+](=O)[O-])cc1NC(=O)Cc1noc2ccccc12 | x | 5 | x | i | -0.2 | x
CCN(c1ccccc1)S(=O)(=O)c1ccc(C(=O)Nc2nnc(-c3ccco3)o2)cc1 | x | 99* | x | i | -0.33 | x
COC(=O)C1(S(=O)(=O)c2cc(Br)cc3c2N(C(C)=O)CC3)CC1 | 102 | 2 | 111 | i | -0.92 | x
CCOC(=O)c1c(NC(=O)CN2CCOCC2)sc(C(=O)NC)c1C | 104 | 5 | 97 | i | -1.1 | x
CCOC(=O)C1(c2ccccc2)NC(c2ccccc2C)C2C(=O)N(c3ccc4c(c3)OCO4)C(=O)C21 (stereo not drawn) | 82 | 4 | 85 | i | -0.67 | x
SMILES | bCat KO growth | L major viab | HCT116 PTEN-null | Autophagy HCS | Dynein transport | L major 1uM
C=CCSc1ncc(C#N)c(N)n1 | 100 | -3 | 96 | i | -0.21 | x
Cc1nc2ccc(NC(=O)c3ccc(Br)o3)cc2s1 | x | 13 | x | i | -0.63 | x
N=C(N)c1ccc(OCCCCCOc2ccc(C(=N)N)cc2)cc1 | 36 | 100* | 32 | i | -0.11 | 100*
O=C(Cn1cnc2c(nnn2-c2ccccc2)c1=O)N1CCCc2ccccc21 | 93 | 53* | 88 | i | 0.43 | -7
c1cnc2c(c1)ccc1cccnc12 | 6.0* | 100* | 5 | i | -0.26 | 52*!
CCOC(=O)C(=O)NC12CC3CC(CC(C3)C1)C2 | 95 | -5 | 93 | i | -0.051 | x
O=C(N/N=C\c1ccc(CN(Cc2ccc(Cl)cc2)S(=O)(=O)c2ccccc2)o1)C(=O)Nc1ccc(F)cc1 | 92 | 81* | 73 | i | -0.35 | 43
O=C(c1cc(F)ccc1F)C1CCCN(Cc2cccn2-c2ccccn2)C1 (stereo not drawn) | x | x | x | x | 0.31 | x
COc1ccccc1CNC(=O)C1CC(c2ccccc2C(F)(F)F)=NO1 (stereo not drawn) | x | x | x | x | -0.56 | x
COc1ccc(C(=O)Nc2ccccc2C(=O)NC(Cc2ccc(O)cc2)C(=O)NNC(=O)c2ccncc2)cc1 (stereo not drawn) | x | -4 | x | i | -1.3 | x
CCc1cn([C@H]2C[C@H](O)[C@@H](CO)O2)c(=O)[nH]c1=O | 95 | 19 | 102 | i | -0.65 | x
O=C(NCc1ccc(Cl)cc1)C(=O)Nc1nccs1 | x | -3 | x | i | -0.82 | x
O=c1nc2n(c3cccc(Cl)c13)CCCCC2 | x | -3 | x | i | 0.73 | x
Cc1ccc(S(=O)(=O)N/N=c2\oc3ccccc3cc2C(=O)Nc2cccc(C)c2)cc1 | 103 | 71* | 100 | i | 0.19 | -17
CCC(CC)C(=O)Nc1cc(C)cc(C)c1 | 93 | 23 | 103 | i | 1.4 | x
Cn1nc(CC(=O)Nc2ccc(N3CCN(C(=O)OC(C)(C)C)CC3)cc2)c2ccccc2c1=O | 1.2* | 39 | 1.1* | i | 3.3 | x
CC(C)(C)c1ccc(-c2ncccc2O)cc1 | x | 100* | x | i | -1.5 | 83*
CCCCCCCCS(=O)c1sc2nc(C)cc(C)c2c1N (stereo not drawn) | 87 | -5 | 89 | i | -2.3 | x
Cc1cc(C)n(-c2cc(N3CCN(S(=O)(=O)c4ccc(C)c(C)c4)CC3)ccc2[N+](=O)[O-])n1 | 81 | -7 | 100 | i | 0.31 | x
Cc1cc(C(c2nnnn2Cc2ccccc2)N2CCOCC2)c(C)n1-c1ccc2c(c1)OCO2 (stereo not drawn) | 39 | 61* | 38 | i | -1.3 | -6
COc1ccc([C@@H]2Sc3cc(OC)ccc3N(CCN(C(C)C)C(C)C)C(=O)[C@H]2OC(C)=O)cc1 | 87 | 74* | 86 | i | 0.021 | -5
O=C(Nc1ccc(SC(F)F)cc1)c1ccc(F)cc1 | x | 7 | x | i | 0.72 | x
CN(C)S(=O)(=O)c1cccn1-c1ncc(C(F)(F)F)cc1Cl | 100 | 100* | 98 | i | -0.34 | 29
Cc1cc(C)c2c(c1)-c1cc(C)nn1C(c1ccc3c(c1)OCO3)N2 (stereo not drawn) | 77 | 99* | 80 | i | -0.66 | 76*
Cc1nc(-c2ccccc2)sc1-c1nc(-c2ccncc2)ncc1S(=O)(=O)c1ccccc1 | 9 | 58* | 8 | i | -0.55 | 18
COc1ccc(NC(=S)NC(NC(=O)c2ccccc2Cl)C(Cl)(Cl)Cl)c([N+](=O)[O-])c1 (stereo not drawn) | 71 | 20 | 83 | i | -0.29 | x
